Measurements collected from several papers.
Each line is one published result; the experiments were not run side by side.
Effect on: cell growth or viability

For COc1cc2c(cc1O)CCN(C(=O)c1cc(OC)c(OC)c(OC)c1)C2, the GI50 was 0.733 µM (MDA-MB-231; WST-1; 96 h).
The IC50 of COc1ccc(-c2nc3ccccc3n2Cc2ccccc2)cc1OC is reported as 27.1 µM (MDA-MB-231; MTT).
CCOC(=O)C(C(C)=O)=C1Sc2nc3ccc(S(=O)(=O)N4CCCC4)cc3nc2S1 has a viability of 13.8% (MDA-MB-231; MTT; 25 µM; 24 h).
CSc1ccc(-c2nc3ccccc3[nH]2)cc1 has an IC50 of 36.6 µM (MDA-MB-231; MTT; 48 h).
COc1cc(C)c(-c2c(C)cc(OC)c3c(=O)cc(-c4ccc(N(C)C)cc4)oc23)c2oc(-c3ccc(N(C)C)cc3)cc(=O)c12 has an IC50 of 180 µM (HS27; MTT; 24 h).
For COc1cc2c(cc1O)CCN(Cc1cccc(O)c1)C2, the GI50 was over 100 µM (MDA-MB-231; WST-1; 96 h).
The viability of COc1cccc2c1C(=O)c1c(O)c3c(c(O)c1C2=O)C[C@@](O)(C(=O)CO)C[C@@H]3O[C@H]1C[C@H](N)[C@H](O)[C@H](C)O1 is reported as 11.8% (MDA-MB-231; MTT; 50 µM; 24 h).
The GI50 of COc1cc2c(cc1OS(N)(=O)=O)CCN(Cc1cccc(OC(C)C)c1)C2 is reported as 4.65 µM (MDA-MB-231; WST-1; 96 h).
The IC50 of COc1cc(OC)c2c(=O)cc(-c3ccc(N(C)C)cc3)oc2c1 is reported as over 200 µM (HS27; MTT; 24 h).
C[C@]12CC[C@H](O)CC1=CC[C@@H]1[C@@H]2CC[C@]2(C)C(n3cnc4ccccc43)=CC[C@@H]12 has a GI50 of 3.8 µM (CWR22Rv1; MTT).
The viability of O=C1CCCCC1=C1Sc2nc3ccc(S(=O)(=O)N4CCCC4)cc3nc2S1 is reported as 14.9% (MDA-MB-231; MTT; 50 µM; 24 h).
For Cc1ccc2nc(-c3ccc(N(C)C)cc3)[nH]c2c1, the IC50 was 31.5 µM (MDA-MB-231; MTT; 48 h).
COc1cc(OC)c2c(=O)cc(-c3ccccc3Br)oc2c1-c1c(OC)cc(OC)c2c(=O)cc(-c3ccccc3Br)oc12 has an IC50 of over 200 µM (HS27; MTT; 24 h).
With COc1cc(OC)c(OC)cc1CN1CCc2cc(OS(N)(=O)=O)c(OC)cc2C1 the GI50 was 0.491 µM (MDA-MB-231; WST-1; 96 h).
The IC50 of COc1cc(OC)c2c(=O)cc(-c3ccc(C(F)(F)F)cc3)oc2c1 is reported as over 200 µM (HS27; MTT; 24 h).
Cc1ccc2nc(-c3cccnc3)[nH]c2c1 gave an IC50 of 89 µM (MDA-MB-231; MTT; 48 h).
Cc1cc2c(cc1N1C(=O)c3cccc4c(CCCO)ccc(c34)C1=O)n(C)c(=O)n2C (racemic) gave a GI50 of 6.86 µM (NCI-H526; resazurin).
Cc1ccc2nc(-c3ccco3)n(Cc3ccccc3)c2c1 gave an IC50 of 60.5 µM (MDA-MB-231; MTT).
The GI50 of CC#CC(=O)N1CC[C@@H](n2cc(-c3ccc(Oc4c(F)cccc4F)cc3)c3c(N)n[nH]c(=O)c32)C1 is reported as 9.56 µM (OCI-Ly3; ATP luminescence; 72 h).
Cc1ccc2nc(-c3ccc(Cl)c(Cl)c3)n(Cc3ccccc3)c2c1 gave an IC50 of 83.2 µM (MDA-MB-231; MTT).
COc1ccc(-c2cc(=O)c3c(OC)cc(OC)c(-c4c(OC)cc(OC)c5c(=O)cc(-c6ccc(OC)cc6)oc45)c3o2)cc1 gave an IC50 of over 200 µM (HS27; MTT; 24 h).
